Source: PubChem
MOR-DOR ag = agonists of human mu-delta opioid receptor heterodimerization | P35372+P41143 | AID 504326 | 340,000 tested, 0.3% active | activation, % at 9.3 µM | cells, OPRM1-OPRD1 heterodimerization, luminescence
Target sequence (P35372 whole entry, looked up): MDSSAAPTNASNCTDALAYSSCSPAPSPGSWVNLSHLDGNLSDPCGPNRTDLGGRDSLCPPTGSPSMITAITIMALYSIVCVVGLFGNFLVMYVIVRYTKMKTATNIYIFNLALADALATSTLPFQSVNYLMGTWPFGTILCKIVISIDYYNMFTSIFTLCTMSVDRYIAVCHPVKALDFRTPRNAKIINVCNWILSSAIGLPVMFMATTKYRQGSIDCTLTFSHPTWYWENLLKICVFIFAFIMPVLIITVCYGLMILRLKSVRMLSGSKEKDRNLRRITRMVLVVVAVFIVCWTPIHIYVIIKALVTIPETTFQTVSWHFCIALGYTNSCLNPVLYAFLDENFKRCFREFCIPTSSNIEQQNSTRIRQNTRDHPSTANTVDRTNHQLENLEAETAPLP
Target sequence (P41143 whole entry, looked up): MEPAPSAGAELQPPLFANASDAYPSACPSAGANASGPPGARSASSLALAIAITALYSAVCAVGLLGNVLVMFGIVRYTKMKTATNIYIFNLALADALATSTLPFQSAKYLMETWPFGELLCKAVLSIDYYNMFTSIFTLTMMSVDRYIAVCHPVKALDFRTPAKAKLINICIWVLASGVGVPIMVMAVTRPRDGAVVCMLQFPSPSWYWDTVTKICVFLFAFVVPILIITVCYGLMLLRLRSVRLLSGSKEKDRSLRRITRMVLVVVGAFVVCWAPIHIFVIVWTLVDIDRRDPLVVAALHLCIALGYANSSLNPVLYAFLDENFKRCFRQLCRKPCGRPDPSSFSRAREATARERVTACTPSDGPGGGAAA
HTR5A inv ctr = inverse agonist of human HTR5A in OPRM1-OPRD1 counter-screen; 340,000 tested, 0.083% active; inhibition, % at 9.3 µM; P47898; AID 504634; HTR5A cell line, luminescence, inverse agonism; in the data active = inhibition mostly above about 23%, no sharp cut-off; inactive = mostly below about 18%
DAGLB inh = blocks human DAGLB lipase activity; Q8NCG7; HEK293T DAGLB membrane lysate, EnzChek fluorogenic substrate; inhibition, % at 5.17 µM; 340,000 tested, 0.059% active; AID 504411; in the data active = inhibition above about 34%
Arr AP2 block = inhibitors of human beta-arrestin and AP2 interaction; 340,000 tested, 0.31% active; FITC-arrestin peptide / GST-AP2 beads, flow cytometry; AP2 beta2 appendage carries R879A mutation; AID 504490; inhibition, % at 10 µM;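 active = inhibition above a set limit, near 3 SD of compounds lacking own fluorescence, cut at about 54% in these data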
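test system = AP2 appendage R879A on GSH beads | buffer or medium = PBS plus Tween 20 (0.05%) and BSA (0.1%) | incubation = 12 min plus 1 h, RT | detection = bead flow cytometry, FITC channel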
MOR-DOR inv ag = inverse agonist of human OPRM1-OPRD1 heterodimerization | inhibition, % at 9.3 µM | cell-based MOR-DOR heterodimer luminescence, inverse agonism | 340,000 tested, 0.21% active | P35372+P41143; in the data active = inhibition above about 22%, passing the limit was not always enough
HTR5A ag ctr = activates human HTR5A in OPRM1-OPRD1 agonist counter-screen. HTR5A agonist assay, luminescence, cell-based. activation, % at 9.3 µM. 340,000 tested, 0.61% active. AID 504692; in the data active = activation mostly above about 9.5%, no sharp cut-off; inactive = mostly below about 7.6%
OPRM1-D1 ag cf = OPRM1-OPRD1 heterodimer agonism, confirmation. 830 tested, 45% active. cells, MOR-DOR heterodimerization, luminescence complementation. AID 504904. activation, % at 9.3 µM. shares compounds with MOR-DOR ag
HTR5A ag ctr2 = counter-screen for OPRM1-OPRD1 agonists: human HTR5A agonism; AID 504905; HTR5A agonist counterscreen, cell luminescence; shares compounds with MOR-DOR ag; 830 tested, 8% active; activation, % at 9.3 µM; in the data active = activation above about 17%
A number is an active result. The list is not random: actives were taken first. Their share in the collection is about 1.4%. Rule as the data show it, unless noted: active = activation above about 18%; inactive = the rest.

COC(=O)c1ccc(CNC(=O)c2ccccc2C(=O)NCC2(CBr)OCCO2)cc1 was read as DAGLB inh inactive.
For O=[N+]([O-])c1ccc(SNc2ccccc2)c([N+](=O)[O-])c1 the results were MOR-DOR ag 20, HTR5A inv ctr inactive, DAGLB inh inactive, Arr AP2 block inactive, MOR-DOR inv ag inactive, HTR5A ag ctr inactive, OPRM1-D1 ag cf inactive and HTR5A ag ctr2 inactive.
CN(Cc1ccccc1)C(=O)c1cccc(NC(=O)Cc2ccc(NC(=O)C3CCCN(C(=O)C4CCCCC4)C3)cc2)c1 (stereo unspecified) was read as MOR-DOR ag inactive, HTR5A inv ctr inactive, DAGLB inh inactive, Arr AP2 block inactive, MOR-DOR inv ag inactive and HTR5A ag ctr inactive.
For CCOc1ccc(S(=O)(=O)c2ccc(C)cc2)c2c1no[n+]2[O-] the results were DAGLB inh inactive.
For CN(C)CCCN(C(=O)c1ccc(S(=O)(=O)N2CCc3ccccc32)cc1)c1nc2ccc(F)cc2s1 the results were MOR-DOR ag 179, HTR5A inv ctr inactive, DAGLB inh inactive, Arr AP2 block inactive, MOR-DOR inv ag inactive, HTR5A ag ctr inactive, OPRM1-D1 ag cf inactive and HTR5A ag ctr2 inactive.
COc1ccc(OC)c(N(CC(=O)Nc2cccnc2)S(=O)(=O)c2ccc(C)cc2)c1 was read as MOR-DOR ag 65, HTR5A inv ctr inactive, DAGLB inh inactive, Arr AP2 block inactive, MOR-DOR inv ag inactive, HTR5A ag ctr inactive, OPRM1-D1 ag cf 47 and HTR5A ag ctr2 inactive.
For O=C(c1cccs1)N1C[C@@H](O)[C@H](n2cc(-c3ccc(F)cc3)nn2)C[C@@H]1c1ccccc1 the results were DAGLB inh inactive.
COC(=O)C1=C(C)N(Cc2ccccc2)C(=NCCc2c[nH]c3ccccc23)N[C@H]1c1cccc(C(F)(F)F)c1 was read as MOR-DOR ag 22, HTR5A inv ctr inactive, DAGLB inh inactive, Arr AP2 block inactive, MOR-DOR inv ag inactive, HTR5A ag ctr inactive, OPRM1-D1 ag cf inactive and HTR5A ag ctr2 inactive.
`Cc1ccc2nc(N(CCCN(C)C)C(=O)c3ccc(S(=O)(=O)N4CCc5ccccc5C4)cc3)sc2c1` gave MOR-DOR ag 130, HTR5A inv ctr inactive, DAGLB inh inactive, Arr AP2 block inactive, MOR-DOR inv ag inactive, HTR5A ag ctr inactive, OPRM1-D1 ag cf 44 and HTR5A ag ctr2 inactive.
`C(=N\Nc1nc(Nc2ccccc2)nc(Nc2ccccc2)n1)/c1ccncc1` gave MOR-DOR ag 20, HTR5A inv ctr inactive, DAGLB inh inactive, Arr AP2 block inactive, MOR-DOR inv ag inactive, HTR5A ag ctr inactive, OPRM1-D1 ag cf inactive and HTR5A ag ctr2 inactive.
`CCN(CC)Cc1cc(Nc2c3ccccc3nc3c4ccccc4n(C)c23)cc(CN(CC)CC)c1O` gave MOR-DOR ag 144, HTR5A inv ctr inactive, DAGLB inh inactive, Arr AP2 block inactive, MOR-DOR inv ag inactive, HTR5A ag ctr inactive, OPRM1-D1 ag cf 149 and HTR5A ag ctr2 inactive.
Screening COc1ccc(NC(=O)CSc2c3c(nc4cc(Cl)ccc24)CCCC3)cc1OC returned MOR-DOR ag inactive, HTR5A inv ctr inactive, DAGLB inh inactive, Arr AP2 block inactive, MOR-DOR inv ag inactive and HTR5A ag ctr inactive.
For OC(CNC1CCCc2ccccc21)COc1c(Cl)cccc1Cl (stereo unspecified) the results were MOR-DOR ag 20, HTR5A inv ctr inactive, DAGLB inh inactive, Arr AP2 block inactive, MOR-DOR inv ag inactive, HTR5A ag ctr inactive, OPRM1-D1 ag cf inactive and HTR5A ag ctr2 inactive.
`CC1=CC(=O)C=C(C)C1=NOS(=O)(=O)c1ccccc1` gave MOR-DOR ag inactive, HTR5A inv ctr inactive, DAGLB inh inactive, Arr AP2 block inactive, MOR-DOR inv ag inactive and HTR5A ag ctr inactive.
`CCCC(=O)N1N=C(c2ccccc2)CC1c1cn(C)c2ccccc12` (stereo unspecified) gave MOR-DOR ag inactive, HTR5A inv ctr inactive, DAGLB inh inactive, Arr AP2 block inactive, MOR-DOR inv ag inactive and HTR5A ag ctr inactive.
For CN(C)c1ccc(/C=N/NC(=O)c2ccc(NC(=O)c3ccccc3)cc2)cc1 the results were MOR-DOR ag 19, HTR5A inv ctr inactive, DAGLB inh inactive, Arr AP2 block inactive, MOR-DOR inv ag inactive, HTR5A ag ctr inactive, OPRM1-D1 ag cf 34 and HTR5A ag ctr2 20.
For Cc1cccc(-n2nc(C(=O)c3ccco3)cc(-c3nc4ccccc4[nH]3)c2=N)c1 the results were MOR-DOR ag 31, HTR5A inv ctr inactive, DAGLB inh inactive, Arr AP2 block inactive, MOR-DOR inv ag inactive, HTR5A ag ctr inactive, OPRM1-D1 ag cf inactive and HTR5A ag ctr2 inactive.
`COc1ccc(-c2ccc(C(=O)O)o2)c([N+](=O)[O-])c1` gave MOR-DOR ag inactive, HTR5A inv ctr inactive, DAGLB inh inactive, Arr AP2 block inactive, MOR-DOR inv ag inactive and HTR5A ag ctr inactive.
For COC(=O)C(Cc1cccc(C)n1)(c1ccccc1)c1ccccc1 the results were MOR-DOR ag 113, HTR5A inv ctr inactive, DAGLB inh inactive, Arr AP2 block inactive, MOR-DOR inv ag inactive, HTR5A ag ctr inactive, OPRM1-D1 ag cf 153 and HTR5A ag ctr2 inactive.
`CC(=O)Nc1ccc(/C=N/NC(=O)CNS(=O)(=O)c2ccccc2)cc1` gave MOR-DOR ag inactive, HTR5A inv ctr inactive, DAGLB inh inactive, Arr AP2 block inactive, MOR-DOR inv ag inactive and HTR5A ag ctr inactive.
COc1cc(NS(=O)(=O)c2ccc(NC(=S)NC(=O)c3ccc(F)cc3)cc2)nc(OC)n1 was read as MOR-DOR ag inactive, HTR5A inv ctr inactive, DAGLB inh inactive, Arr AP2 block inactive, MOR-DOR inv ag inactive and HTR5A ag ctr inactive.
Screening CN(CC(=O)Nc1cccc(F)c1)CC(=O)NC(c1ccccc1)c1ccccc1 returned MOR-DOR ag inactive, HTR5A inv ctr inactive, DAGLB inh inactive, Arr AP2 block inactive, MOR-DOR inv ag inactive and HTR5A ag ctr inactive.
For COC(=O)NCC(c1ccc2c(c1)OCO2)N1CCN(c2ccc(OC)cc2)CC1 (stereo unspecified) the results were MOR-DOR ag 79, HTR5A inv ctr inactive, DAGLB inh inactive, Arr AP2 block inactive, MOR-DOR inv ag inactive, HTR5A ag ctr inactive, OPRM1-D1 ag cf inactive and HTR5A ag ctr2 inactive.
For Cc1ccc(-c2nnc(N3CCN(c4ccccn4)CC3)c3ccccc23)cc1 the results were MOR-DOR ag inactive, HTR5A inv ctr inactive, DAGLB inh inactive, Arr AP2 block inactive, MOR-DOR inv ag inactive and HTR5A ag ctr 13.
Cc1ccc(C(=O)NCCc2nnc3ccc(SCC(=O)Nc4nnc(C)s4)nn23)cc1 was read as DAGLB inh inactive.
Screening CC(Sc1nc(N)cc(=O)[nH]1)C(=O)NC1CCCCC1 (stereo unspecified) returned MOR-DOR ag inactive, HTR5A inv ctr inactive, DAGLB inh inactive, Arr AP2 block inactive, MOR-DOR inv ag inactive and HTR5A ag ctr inactive.
For O=C(CCN=C1NS(=O)(=O)c2ccccc21)OCC(=O)c1ccccc1Cl the results were MOR-DOR ag inactive, HTR5A inv ctr inactive, DAGLB inh inactive, Arr AP2 block inactive, MOR-DOR inv ag inactive and HTR5A ag ctr inactive.
`Cc1nc(N2CCN(S(=O)(=O)c3cccs3)CC2)c2c(-c3ccccc3)c(C)sc2n1` gave DAGLB inh inactive.
